Screening results as filed in PubChem.
A selection: hits, their analogues and other compounds. The true share with any hit is near 0.7%.
GSK3 alpha inh: inhibitors of human GSK-3 alpha kinase. ADP-Glo luminescence, 60 min. P49840. 320,000 tested, 0.1% active. inhibition, % at 10 µM;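 active means more than half of replicates show inhibition above 20%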;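 further: GST-tagged GSK-3 alpha with peptide substrate and 25 µM ATP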
HSV augment: HSV replication enhancement; HSV replication augmentation in cells, fold increase; maximum fold increase; 220,000 tested, 0.005% active; AID 1956; in the data active means maximum fold increase above about 1.5; tested in PC3 cells
Hep lipid drop: modulators of hepatic lipid droplet formation; AML12 mouse hepatocytes, oleate lipid droplets, BODIPY imaging; 240,000 tested, 0.4% active; inhibition, % at 6.5 µM;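 active means lipid droplet intensity inhibited by at least 50%, with more than 500 cells counted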
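Material – mouse AML12 hepatocyte cell line, fixed after treatment · Compound dosing – one dose, 6.5 µM compound · Times – compound with oleate, overnight · Measured by – Image-based BODIPY and DAPI two-channel analysis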
GSK3beta inhib: blocks human GSK3beta kinase activity. P49841. GST-GSK3beta kinase, ADP-Glo luminescence, 60 min; stronger effect = lower value. activity score (negative = inhibition), % at 10 µM. 300,000 tested, 0.038% active. AID 2097;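 active means more than half of replicate wells score below -50%, meaning over 50% inhibition versus plate controls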
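Assay system: GST-fused GSK3beta enzyme, cell-free / Medium: Tris pH 7.5 buffer with MgCl2, DTT, BSA, heparin / Also added: peptide substrate plus 25 µM ATP (final) / Compound: 10 µM single point / Timing: kinase reaction with compound 60 min at room temperature / Detection: ADP-Glo luminescence / Benchmarks: DMSO neutral wells and GW8510 at 20 µM as positive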
STK33 inh: inhibitors of human STK33 kinase; purified STK33, MBP phosphorylation, ADP-Glo luminescence; inhibition, % at 10 µM; 320,000 tested, 0.073% active; AID 2661;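 active means inhibition at or above 25%, using the most active replicate where run in duplicate; inactive means inhibition below 25%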
Rce1 inhib: yeast Ras-converting enzyme inhibition; yeast membranes, quenched prenylated peptide cleavage fluorescence; 290,000 tested, 0.27% active; calls only; Q03530;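 active means fall in fluorescence gain of 50% or more versus controls, with final raw signal at or below 3038400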
Target sequence (Q03530 whole entry, looked up): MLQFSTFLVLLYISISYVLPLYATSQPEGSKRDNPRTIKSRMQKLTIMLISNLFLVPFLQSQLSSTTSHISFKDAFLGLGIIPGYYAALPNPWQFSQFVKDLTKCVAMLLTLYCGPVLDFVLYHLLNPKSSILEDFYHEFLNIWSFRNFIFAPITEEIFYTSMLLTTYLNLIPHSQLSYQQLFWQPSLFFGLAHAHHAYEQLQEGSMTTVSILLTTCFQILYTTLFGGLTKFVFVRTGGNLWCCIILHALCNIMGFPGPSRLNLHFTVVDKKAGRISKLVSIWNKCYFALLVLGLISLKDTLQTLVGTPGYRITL
Hep lipid conf: confirmation of inhibitors of hepatic lipid droplet formation; shares compounds with Hep lipid drop; AML12 mouse hepatocytes, BODIPY lipid droplet imaging; droplets induced with 100 µM oleic acid; inhibition, % at 5.2 µM; 870 tested, 65% active; AID 463183;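 active means inhibition of lipid droplet metric at least 50%, with more than 300 cells in each of four replicates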
AML12 cytotox: toxic to AML12 mouse hepatocytes in counter-screen | 870 tested, 3% active | AID 463200 | shares compounds with Hep lipid drop | z-score at 5 µM | DAPI nuclear morphology cytotoxicity imaging; stronger effect = higher value; cells fed 100 µM oleate overnight; in the data active means z-score above about 6.3;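 further: compound exposure lasted overnight at 37 °C before fixation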
AML12 tox conf: AML12 hepatocyte cytotoxicity, confirmed | shares compounds with Hep lipid drop | AML12 mouse hepatocyte viability, ATP luminescence; cells loaded with 100 µM oleic acid | cytotoxicity, % at 50 µM | 530 tested, under 10 active | AID 463219;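 active means cytotoxicity above 50% in each of four replicates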;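 further: compound exposure lasted overnight at 37 °C before the ATP read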
Of the large screens only hits and unclear results are named; the others gave an inactive call (follow-up assays come after a bar, where shown).

O=C(COC(=O)[C@@H]1CCCN1C(=O)c1cccs1)Nc1cccc(Cl)c1	none (no result: HSV augment, Hep lipid drop, GSK3beta inhib, Rce1 inhib)
CCOc1ccccc1N1CCN(C(=O)NCc2ccc(C)cc2)CC1	Hep lipid drop 65 (no result: HSV augment) | Hep lipid conf inactive | AML12 cytotox inactive | AML12 tox conf inactive
O=C(CN1C(=O)NC2(CCOc3ccccc32)C1=O)NCc1ccccc1 (stereo unspecified)	none (no result: HSV augment, Hep lipid drop, GSK3beta inhib, Rce1 inhib)
COC(=O)c1ccc(CC(=O)c2c(C)cc(O)cc2O)o1	none (no result: Hep lipid drop)
CCOc1ccc(-c2nonc2NC(=O)c2ccco2)cc1OCC	none (no result: HSV augment)
CCCNC(=S)NCc1ccc(Cl)cc1	none (no result: GSK3 alpha inh, STK33 inh)
COc1ccc(C2=CC3=C(Br)C(=O)C(C)(OC(=O)c4cnc5ccccc5n4)C(=O)C3=CO2)cc1 (stereo unspecified)	none (no result: GSK3 alpha inh, Hep lipid drop, GSK3beta inhib, STK33 inh, Rce1 inhib)
COc1ccc(CCNC(=O)[C@H](C)N2C(=O)N3CCc4c([nH]c5ccccc45)[C@@]3(C)C2=O)cc1OC	Hep lipid drop 87 (no result: HSV augment, Rce1 inhib) | Hep lipid conf 102 | AML12 cytotox inactive | AML12 tox conf inactive
O=C(Nc1ccccc1)c1ccc(NCC2CCCO2)c(S(=O)(=O)N2CCOCC2)c1 (stereo unspecified)	Hep lipid drop 50.6 | Hep lipid conf inactive | AML12 cytotox inactive
CCCCNC(=O)C(=O)NC(C)CCc1ccccc1 (stereo unspecified)	none (no result: HSV augment, Hep lipid drop)
Cc1ccc(NC(=O)CSc2nnc(C)c(=O)n2N)cc1Cl	Hep lipid drop 63 (no result: HSV augment) | Hep lipid conf 97 | AML12 cytotox inactive | AML12 tox conf inactive
COc1cccc(-c2cn(-c3cccc(C(F)(F)F)c3)c(=S)[nH]2)c1	Hep lipid drop 59 (no result: HSV augment) | Hep lipid conf inactive | AML12 cytotox inactive
COc1ccc(F)cc1CN1CCN(c2ncnc3scc(-c4ccccc4)c23)CC1	Hep lipid drop 56 | Hep lipid conf inactive | AML12 cytotox inactive
Cc1cc(NC(=O)c2sccc2C)n(-c2nc3ccccc3[nH]2)n1	Hep lipid drop 59.5 | Hep lipid conf 83.5 | AML12 cytotox inactive | AML12 tox conf inactive
CC1CCCN(C2=C(NS(=O)(=O)c3ccc(Br)cc3)C(=O)c3ccccc3C2=O)C1 (stereo unspecified)	Hep lipid drop 50 (no result: HSV augment) | Hep lipid conf 112 | AML12 cytotox inactive | AML12 tox conf inactive
CN1C(=O)C(C)(C)N(C(=O)c2cccc([N+](=O)[O-])c2)c2ccccc21	none (no result: HSV augment)
Cc1ccc(Cn2nc(C)c(NC(=O)C3(C)CC3(Br)Br)c2C)cc1 (stereo unspecified)	Hep lipid drop 64 (no result: Rce1 inhib) | Hep lipid conf 68 | AML12 cytotox inactive | AML12 tox conf inactive
COc1cc(Br)ccc1C1CC(=O)C(C)C(c2ccc(Br)cc2OC)N1 (stereo unspecified)	none (no result: HSV augment, Hep lipid drop)
CC1CCCCC12NC(=O)N(CC(=O)NNC(=O)c1ccc(Br)cc1)C2=O (stereo unspecified)	none (no result: HSV augment, Hep lipid drop, GSK3beta inhib, Rce1 inhib)
COc1ccccc1NNC(=O)c1cccnc1Oc1ccccc1	none
CCOc1ccc2c(c1)-c1c(ssc1=S)C(C)(C)N2C	Hep lipid drop 57 | Hep lipid conf 102 | AML12 cytotox inactive | AML12 tox conf inactive
COc1ccc(CNC(=O)COC(=O)/C=C/c2cccc(Cl)c2)cc1	none (no result: HSV augment, Hep lipid drop, GSK3beta inhib, Rce1 inhib)
Cc1ccc(NC(=O)CN(C)S(=O)(=O)c2cccs2)c(Br)c1	Hep lipid drop 63 (no result: HSV augment, GSK3beta inhib, Rce1 inhib) | Hep lipid conf inactive | AML12 cytotox inactive
Cc1cccc(N2CCN(C(=O)C3CCC(=O)N(Cc4ccccc4F)C3)CC2)c1C (stereo unspecified)	none (no result: HSV augment)
COc1ccc(-n2c(=O)c3ccccc3n(CC(=O)c3ccccc3)c2=O)cc1OC	none
COc1cc(C2N3CC4(C)CN2CC(C)(C3)C4)ccc1O (stereo unspecified)	Hep lipid drop 92 | Hep lipid conf inactive | AML12 cytotox inactive
